pIC50: −log10 of the molar value. Activity calls are given as the source filed them. No cut-off for these calls is given here.
Columns and labels:
[1] = target: T1, Mitogen-activated protein kinase kinase kinase kinase 2 (Homo sapiens) (UniProt Q12851); assay: Inhibition of MAP4K2 Lys1 labeling site in human A-375 cells at 0.5 uM by KiNativ Profiling analysis relative to control; assay type: cell-based
T1 sequence (whole entry): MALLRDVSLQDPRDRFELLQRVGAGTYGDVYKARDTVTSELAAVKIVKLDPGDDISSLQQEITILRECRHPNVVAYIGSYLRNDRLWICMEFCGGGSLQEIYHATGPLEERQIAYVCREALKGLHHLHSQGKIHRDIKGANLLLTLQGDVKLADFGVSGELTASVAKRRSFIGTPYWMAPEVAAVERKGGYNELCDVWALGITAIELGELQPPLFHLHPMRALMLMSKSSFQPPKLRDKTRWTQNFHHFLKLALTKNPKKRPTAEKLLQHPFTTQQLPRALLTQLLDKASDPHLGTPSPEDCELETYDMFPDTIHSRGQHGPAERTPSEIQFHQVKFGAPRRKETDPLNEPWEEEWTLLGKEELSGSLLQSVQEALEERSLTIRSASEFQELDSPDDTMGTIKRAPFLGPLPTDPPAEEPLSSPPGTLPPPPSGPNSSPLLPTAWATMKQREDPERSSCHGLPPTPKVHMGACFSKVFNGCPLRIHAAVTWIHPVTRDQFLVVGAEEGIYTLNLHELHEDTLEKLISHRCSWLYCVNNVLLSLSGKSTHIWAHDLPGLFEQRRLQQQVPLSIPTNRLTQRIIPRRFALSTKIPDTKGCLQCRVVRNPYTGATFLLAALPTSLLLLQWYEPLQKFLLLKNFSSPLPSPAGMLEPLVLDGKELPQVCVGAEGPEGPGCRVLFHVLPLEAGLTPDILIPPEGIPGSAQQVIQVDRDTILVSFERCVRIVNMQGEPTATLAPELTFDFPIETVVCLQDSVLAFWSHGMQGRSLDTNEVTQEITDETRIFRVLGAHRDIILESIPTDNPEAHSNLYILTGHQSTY

[2] = target: T2, Mitogen-activated protein kinase kinase kinase 7 (Homo sapiens) (UniProt O43318); assay: Inhibition of TAK1 Lys2 labeling site in human A-375 cells at 0.5 uM by KiNativ Profiling analysis relative to control; assay type: cell-based
T2 sequence (whole entry): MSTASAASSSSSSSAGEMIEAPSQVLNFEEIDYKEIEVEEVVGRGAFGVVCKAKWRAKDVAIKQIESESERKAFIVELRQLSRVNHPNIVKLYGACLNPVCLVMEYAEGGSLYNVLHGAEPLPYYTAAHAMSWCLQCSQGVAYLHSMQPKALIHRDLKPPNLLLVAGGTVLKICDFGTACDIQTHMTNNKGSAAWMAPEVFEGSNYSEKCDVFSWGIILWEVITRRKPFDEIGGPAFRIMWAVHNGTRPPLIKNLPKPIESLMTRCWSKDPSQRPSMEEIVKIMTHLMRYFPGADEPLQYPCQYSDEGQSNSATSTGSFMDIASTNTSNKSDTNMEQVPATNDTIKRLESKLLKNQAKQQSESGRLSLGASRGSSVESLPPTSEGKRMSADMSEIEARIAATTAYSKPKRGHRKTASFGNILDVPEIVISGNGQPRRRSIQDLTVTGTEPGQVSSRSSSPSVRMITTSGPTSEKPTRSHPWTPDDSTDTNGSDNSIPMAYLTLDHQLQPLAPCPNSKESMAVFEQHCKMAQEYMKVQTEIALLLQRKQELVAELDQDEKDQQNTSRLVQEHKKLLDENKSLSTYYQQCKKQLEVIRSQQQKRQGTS

[3] = target: T3, Mitogen-activated protein kinase kinase kinase kinase 2 (Homo sapiens, UniProt Q12851); assay: Inhibition of MAP4K2 (unknown origin) Lys1 labeling site by KiNativ Profiling analysis
T3 sequence (Q12851 whole entry): T1 sequence (whole entry)

[4] = target: T4, Mitogen-activated protein kinase kinase kinase 7 (Homo sapiens, UniProt O43318); assay: Inhibition of TAK1 (unknown origin) Lys2 labeling site by KiNativ Profiling analysis
T4 sequence (O43318 whole entry): T2 sequence (whole entry)

[5] = tested on: MEF; assay: Inhibition of IL-1 induced p38 MAPK phosphorylation level in TAK1 deficient mouse MEF cells incubated for 1 hr followed by IL-1 stimulation by Western blot analysis; assay type: functional, cell-based; details: dose <= 500.0 nM
Method in brief: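 WT and TAK1-null MEFs were grown in DMEM with 10% FBS and held in 0.1% FBS for 16 h. Compound was added 1 h before mouse IL-1α (5 ng/mL, 10 min). Cells were lysed in ice-cold buffer and extracts cleared at 16000g. Phospho-p38 was detected by Western blot.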

[6] = tested on: MEF; assay: Inhibition of TGF-beta induced p38 MAPK phosphorylation level in TAK1 deficient mouse MEF cells incubated for 1 hr followed by TGF-beta stimulation by Western blot analysis; assay type: functional, cell-based; details: dose <= 500.0 nM
Method in brief: (§1)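 In serum-starved WT and TAK1–/– MEFs (0.1% FBS, 16 h), inhibitor was added 1 h before TGFβ (50 pM, 45 min). Cleared lysates were immunoblotted for phospho-SMAD2 and phospho-p38.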

[7] = tested on: MEF; assay: Inhibition of TGF-beta induced SMAD2 phosphorylation level in TAK1 deficient mouse MEF cells at upto 500 nM incubated for 1 hr followed by TGF-beta stimulation by Western blot analysis; assay type: functional, cell-based; method in brief: as §1
[8] = target: Tyrosine-protein kinase JAK1 (Homo sapiens) (UniProt P23458); assay: Inhibition of JAK1 domain2 ACT labeling site in human A-375 cells at 5 uM by KiNativ Profiling analysis relative to control; assay type: cell-based
Sequence of Tyrosine-protein kinase JAK1 (Homo sapiens) (P23458 whole entry, the tested form may be a part): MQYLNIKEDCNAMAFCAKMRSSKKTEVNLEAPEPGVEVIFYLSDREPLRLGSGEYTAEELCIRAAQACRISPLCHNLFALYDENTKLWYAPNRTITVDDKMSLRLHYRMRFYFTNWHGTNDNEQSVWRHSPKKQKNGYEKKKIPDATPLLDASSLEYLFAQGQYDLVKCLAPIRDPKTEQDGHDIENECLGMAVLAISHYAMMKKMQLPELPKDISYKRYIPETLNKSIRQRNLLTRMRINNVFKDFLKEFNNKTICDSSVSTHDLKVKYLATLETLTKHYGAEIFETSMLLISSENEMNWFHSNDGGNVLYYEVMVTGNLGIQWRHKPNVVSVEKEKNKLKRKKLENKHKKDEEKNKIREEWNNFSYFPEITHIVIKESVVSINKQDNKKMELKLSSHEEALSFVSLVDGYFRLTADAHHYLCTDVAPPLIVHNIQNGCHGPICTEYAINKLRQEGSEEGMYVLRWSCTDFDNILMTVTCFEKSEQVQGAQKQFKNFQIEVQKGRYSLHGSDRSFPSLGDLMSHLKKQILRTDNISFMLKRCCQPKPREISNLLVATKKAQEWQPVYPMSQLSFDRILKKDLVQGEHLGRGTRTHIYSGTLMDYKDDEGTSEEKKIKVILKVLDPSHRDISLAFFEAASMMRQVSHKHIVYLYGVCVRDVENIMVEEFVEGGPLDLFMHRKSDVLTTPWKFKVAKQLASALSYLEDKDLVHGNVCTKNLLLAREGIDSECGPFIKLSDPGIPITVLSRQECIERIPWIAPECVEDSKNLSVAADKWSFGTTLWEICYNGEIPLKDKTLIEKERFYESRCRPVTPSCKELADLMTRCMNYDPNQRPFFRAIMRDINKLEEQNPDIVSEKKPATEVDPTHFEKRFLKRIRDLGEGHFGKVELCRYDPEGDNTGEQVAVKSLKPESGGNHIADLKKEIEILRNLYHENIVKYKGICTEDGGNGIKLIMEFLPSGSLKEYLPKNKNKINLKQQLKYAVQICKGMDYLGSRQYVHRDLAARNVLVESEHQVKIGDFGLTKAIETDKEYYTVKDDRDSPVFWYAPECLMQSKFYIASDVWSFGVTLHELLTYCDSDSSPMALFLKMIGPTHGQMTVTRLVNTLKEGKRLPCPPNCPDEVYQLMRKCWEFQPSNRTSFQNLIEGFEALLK

[9] = target: 5'-AMP-activated protein kinase catalytic subunit alpha-1 (Homo sapiens) (UniProt Q13131); assay: Inhibition of AMPKa1 ATP Loop labeling site in human A-375 cells at 0.5 uM by KiNativ Profiling analysis relative to control; assay type: cell-based
Sequence of 5'-AMP-activated protein kinase catalytic subunit alpha-1 (Homo sapiens) (Q13131 whole entry, looked up): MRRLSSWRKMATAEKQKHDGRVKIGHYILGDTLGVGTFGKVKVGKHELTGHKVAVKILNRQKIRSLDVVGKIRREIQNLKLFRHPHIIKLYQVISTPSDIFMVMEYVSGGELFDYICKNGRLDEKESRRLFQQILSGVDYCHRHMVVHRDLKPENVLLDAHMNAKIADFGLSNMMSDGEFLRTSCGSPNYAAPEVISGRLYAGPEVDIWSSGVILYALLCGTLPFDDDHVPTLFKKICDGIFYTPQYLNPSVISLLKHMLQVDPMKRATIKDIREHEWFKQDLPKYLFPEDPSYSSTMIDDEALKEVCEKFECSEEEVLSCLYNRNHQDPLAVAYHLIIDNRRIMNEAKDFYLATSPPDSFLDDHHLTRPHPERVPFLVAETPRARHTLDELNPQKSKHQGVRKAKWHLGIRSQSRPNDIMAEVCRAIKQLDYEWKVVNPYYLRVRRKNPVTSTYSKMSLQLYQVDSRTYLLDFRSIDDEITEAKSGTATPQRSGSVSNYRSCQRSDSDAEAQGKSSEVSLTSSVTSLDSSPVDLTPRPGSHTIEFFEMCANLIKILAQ
Method in brief: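 Live A375 melanoma cells were treated with compound at 5 or 0.5 μM, then lysed. The lysates were labeled with a lysine-reactive ATP or ADP-biotin probe. Kinase protection from probe labeling was measured by KiNativ.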

[10] = target: Serine/threonine-protein kinase 26 (Homo sapiens) (UniProt Q9P289); assay: Inhibition of MST4 ACT labeling site in human A-375 cells at 0.5 uM by KiNativ Profiling analysis relative to control; assay type: cell-based
Sequence of Serine/threonine-protein kinase 26 (Homo sapiens) (Q9P289 2-416 limits assumed): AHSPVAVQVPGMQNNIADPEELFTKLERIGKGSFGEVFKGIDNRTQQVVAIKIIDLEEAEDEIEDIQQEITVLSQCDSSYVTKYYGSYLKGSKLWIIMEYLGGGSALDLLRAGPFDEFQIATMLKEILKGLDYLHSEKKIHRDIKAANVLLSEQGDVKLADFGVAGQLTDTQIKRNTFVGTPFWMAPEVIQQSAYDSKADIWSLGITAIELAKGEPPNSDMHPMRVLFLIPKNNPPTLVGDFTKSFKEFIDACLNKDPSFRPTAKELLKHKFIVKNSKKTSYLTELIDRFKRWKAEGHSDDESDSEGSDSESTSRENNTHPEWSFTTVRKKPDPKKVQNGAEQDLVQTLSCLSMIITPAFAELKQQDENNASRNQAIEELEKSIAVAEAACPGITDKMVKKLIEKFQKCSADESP

[11] = target: Serine/threonine-protein kinase WNK1 (Homo sapiens) (UniProt Q9H4A3); assay: Inhibition of Wnk1 ATP Loop labeling site in human A-375 cells at 0.05 uM by KiNativ Profiling analysis relative to control; assay type: cell-based
Sequence of Serine/threonine-protein kinase WNK1 (Homo sapiens) (Q9H4A3 whole entry, looked up): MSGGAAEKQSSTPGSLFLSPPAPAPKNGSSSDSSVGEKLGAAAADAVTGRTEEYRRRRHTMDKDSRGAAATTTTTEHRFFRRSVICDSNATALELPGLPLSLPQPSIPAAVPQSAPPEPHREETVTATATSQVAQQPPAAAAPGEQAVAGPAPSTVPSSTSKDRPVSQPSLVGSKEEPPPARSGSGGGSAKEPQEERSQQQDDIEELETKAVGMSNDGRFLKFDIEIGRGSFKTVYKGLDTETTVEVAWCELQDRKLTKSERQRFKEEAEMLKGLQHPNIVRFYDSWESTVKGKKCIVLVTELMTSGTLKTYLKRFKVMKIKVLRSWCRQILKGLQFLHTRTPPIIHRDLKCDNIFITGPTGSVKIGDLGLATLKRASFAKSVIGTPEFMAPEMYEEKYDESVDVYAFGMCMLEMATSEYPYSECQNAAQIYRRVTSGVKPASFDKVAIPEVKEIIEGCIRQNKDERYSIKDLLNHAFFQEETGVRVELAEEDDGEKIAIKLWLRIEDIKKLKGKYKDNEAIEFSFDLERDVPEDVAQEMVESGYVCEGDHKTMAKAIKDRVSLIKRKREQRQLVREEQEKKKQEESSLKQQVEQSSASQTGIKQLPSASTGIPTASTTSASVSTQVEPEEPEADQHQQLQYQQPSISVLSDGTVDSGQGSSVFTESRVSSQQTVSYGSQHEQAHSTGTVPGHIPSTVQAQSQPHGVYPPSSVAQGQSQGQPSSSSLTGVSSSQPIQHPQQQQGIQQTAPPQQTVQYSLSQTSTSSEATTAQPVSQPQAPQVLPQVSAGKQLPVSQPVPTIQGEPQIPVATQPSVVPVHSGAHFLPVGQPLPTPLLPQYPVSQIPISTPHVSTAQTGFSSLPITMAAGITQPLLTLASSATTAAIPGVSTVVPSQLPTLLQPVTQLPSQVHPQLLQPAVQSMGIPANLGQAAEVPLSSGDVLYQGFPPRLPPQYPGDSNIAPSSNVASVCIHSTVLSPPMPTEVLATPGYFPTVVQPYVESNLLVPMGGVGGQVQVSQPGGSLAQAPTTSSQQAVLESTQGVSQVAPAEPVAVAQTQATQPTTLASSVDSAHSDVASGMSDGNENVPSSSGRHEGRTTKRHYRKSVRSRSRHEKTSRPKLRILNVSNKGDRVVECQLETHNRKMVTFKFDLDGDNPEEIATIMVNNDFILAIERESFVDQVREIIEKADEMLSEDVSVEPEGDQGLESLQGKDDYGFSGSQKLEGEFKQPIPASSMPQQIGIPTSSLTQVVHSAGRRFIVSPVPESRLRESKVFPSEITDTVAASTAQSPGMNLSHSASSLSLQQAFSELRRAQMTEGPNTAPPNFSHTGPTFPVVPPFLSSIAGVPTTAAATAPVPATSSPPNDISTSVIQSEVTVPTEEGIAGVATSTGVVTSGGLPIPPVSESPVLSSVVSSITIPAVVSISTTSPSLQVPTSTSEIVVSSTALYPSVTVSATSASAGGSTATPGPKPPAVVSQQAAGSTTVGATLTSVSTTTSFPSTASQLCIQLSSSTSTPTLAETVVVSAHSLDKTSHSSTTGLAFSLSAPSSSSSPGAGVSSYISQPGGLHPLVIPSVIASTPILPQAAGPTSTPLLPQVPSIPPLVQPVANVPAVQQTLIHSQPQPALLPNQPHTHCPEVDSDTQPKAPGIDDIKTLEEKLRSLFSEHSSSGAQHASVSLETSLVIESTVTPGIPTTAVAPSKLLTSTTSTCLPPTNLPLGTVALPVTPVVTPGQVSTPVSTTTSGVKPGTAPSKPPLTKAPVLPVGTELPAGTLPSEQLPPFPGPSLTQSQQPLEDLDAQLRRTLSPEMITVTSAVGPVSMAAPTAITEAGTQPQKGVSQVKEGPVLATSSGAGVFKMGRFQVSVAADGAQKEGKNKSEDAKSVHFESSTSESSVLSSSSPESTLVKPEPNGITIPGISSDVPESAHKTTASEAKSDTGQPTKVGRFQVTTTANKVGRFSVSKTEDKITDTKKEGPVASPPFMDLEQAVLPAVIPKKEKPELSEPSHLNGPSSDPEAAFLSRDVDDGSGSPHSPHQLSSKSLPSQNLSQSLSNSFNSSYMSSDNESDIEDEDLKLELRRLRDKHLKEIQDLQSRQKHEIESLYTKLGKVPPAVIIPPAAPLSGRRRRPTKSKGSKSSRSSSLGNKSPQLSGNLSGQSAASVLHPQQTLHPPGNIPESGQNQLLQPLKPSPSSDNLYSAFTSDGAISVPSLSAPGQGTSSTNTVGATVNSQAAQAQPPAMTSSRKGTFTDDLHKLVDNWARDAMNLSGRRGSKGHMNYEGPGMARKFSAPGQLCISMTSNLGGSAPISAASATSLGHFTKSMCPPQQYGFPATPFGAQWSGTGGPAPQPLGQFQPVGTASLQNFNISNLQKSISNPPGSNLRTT

[12] = tested on: GEN2.2; assay: Inhibition of CL097 induced JNK1/2 phosphorylation level in human GEN2.2 cells at 1 uM preincubated with compound for 1 hr followed by CL097 stimulation and measured after 30 mins by Western blot analysis; assay type: functional, cell-based
Method in brief: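 Gen2.2 cells were pretreated with compound at 1 μM for 1 h, then stimulated with CL097 for 30 min. Lysates were analysed by Western blot for phosphorylation of p105, p38 and JNK1/2.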

| Structure (SMILES) | inhibition [1] | inhibition [2] | pIC50 [3] | pIC50 [4] | inhibition [5] | inhibition [6] | inhibition [7] | inhibition [8] | inhibition [9] | inhibition [10] | inhibition [11] | inhibition [12] |
| --- | --- | --- | --- | --- | --- | --- | --- | --- | --- | --- | --- | --- |
| CNc1cc(Oc2cc(C(=O)Nc3cc(N4CCN(C)CC4)cc(C(F)(F)F)c3)ccc2C)ncn1 | 85.3% | 7% | 7.43 | 5.57 | Dose-Dependent Effect | Dose-Dependent Effect | inactive | – | – | – | – | – |
| CCN1CCN(Cc2ccc(NC(=O)c3ccc(C)c(/C=C/c4cnc5[nH]ccc5c4OC)c3)cc2C(F)(F)F)CC1 | – | – | 7.01 | 7.39 | – | – | – | 69.2% | -2.7% | 18.3% | 5% | – |
| CNc1cc(Oc2cc(C(=O)Nc3cc(-n4cnc(C)c4)cc(C(F)(F)F)c3)ccc2C)ncn1 | 79.7% | 29.3% | 6.89 | < 5.95 | Dose-Dependent Effect | Dose-Dependent Effect | inactive | – | – | – | – | inactive |
| CCN1CCN(Cc2ccc(NC(=O)c3ccc(C)c(Oc4ccnc5[nH]ccc45)c3)cc2C(F)(F)F)CC1 | > 99.5% | 97.1% | – | 6.83 | Dose-Dependent Effect | Dose-Dependent Effect | Active | 95.4% | -0.8% | 31.3% | 2.4% | Active |

Source: ChEMBL document CHEMBL5696442, “Discovery of type II inhibitors of TGFβ-activated kinase 1 (TAK1) and mitogen-activated protein kinase kinase kinase kinase 2 (MAP4K2)” (J Med Chem, 2015)
